Six molecules from ChEMBL document CHEMBL2321773, “Colloidal aggregation causes inhibition of G protein-coupled receptors” (J Med Chem, 2013) can be followed below.

Active and inactive are the calls of the source. The rule behind the calls is not given here.

Assay [1] can be described thus: Inhibition of AmpC beta lactamase (unknown origin) at 10 uM incubated for 5 mins. The essentials:
(§1)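 AmpC β-lactamase (1 nM) in 50 mM potassium phosphate pH 7.0 at room temperature; compound at 10 μM final from 10 mM DMSO stock, with or without 5 min preincubation with 1 μM vasopressin; enzyme incubated with sample 5 min, reaction started with 69 μM CENTA; absorbance change at 405 nm followed 2.5 min; quadruplicate.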

Assay [2] in a line: Inhibition of AmpC beta lactamase (unknown origin) at 10 uM incubated for 5 mins in presence of vasopressin. In outline: as §1
Assay [3] concerns the target T1, C-C chemokine receptor type 4 (Homo sapiens) (UniProt P51679).
T1 sequence (whole entry): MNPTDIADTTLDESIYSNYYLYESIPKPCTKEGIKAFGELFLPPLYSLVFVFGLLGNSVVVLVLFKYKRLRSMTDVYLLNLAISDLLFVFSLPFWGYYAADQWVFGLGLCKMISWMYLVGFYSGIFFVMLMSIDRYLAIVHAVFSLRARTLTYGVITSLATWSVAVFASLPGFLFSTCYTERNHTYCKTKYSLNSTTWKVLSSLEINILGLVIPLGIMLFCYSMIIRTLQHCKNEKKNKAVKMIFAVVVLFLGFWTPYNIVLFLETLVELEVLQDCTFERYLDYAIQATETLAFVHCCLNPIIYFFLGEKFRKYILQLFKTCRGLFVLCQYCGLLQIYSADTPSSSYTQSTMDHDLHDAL
Nature of the assay: (§2) Inhibition of CCL22-stimulated CCR4 in human HTLA cells pre-incubated for 20 mins with centrifuged compound solution measured on day 4 by beta arrestin-recruitment mediated luciferase reporter gene assay. The class given is cell-based. In outline:
(§3)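 HTLA cells (stable β-arrestin2-TEV protease fusion, tTA-dependent firefly luciferase) transfected by CaPO4 with receptor-V2-tTA construct; next day plated 20 000 cells/well in 1% dialyzed FBS; day 3 serum-free DMEM; compound 0.001 nM–100 μM final in HBSS/20 mM HEPES pH 7.4 for 20 min, then 1 μM agonist overnight, 37 °C; day 4 luminescence after Bright-Glo 30 min; normalized to vehicle and reference; sigmoidal fit.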
(In general: Reporter assays use an easily measured gene product as a stand-in for the process of interest.)

Assay [4] concerns the target T2, C-X-C chemokine receptor type 1 (Homo sapiens) (UniProt P25024).
T2 sequence (whole entry): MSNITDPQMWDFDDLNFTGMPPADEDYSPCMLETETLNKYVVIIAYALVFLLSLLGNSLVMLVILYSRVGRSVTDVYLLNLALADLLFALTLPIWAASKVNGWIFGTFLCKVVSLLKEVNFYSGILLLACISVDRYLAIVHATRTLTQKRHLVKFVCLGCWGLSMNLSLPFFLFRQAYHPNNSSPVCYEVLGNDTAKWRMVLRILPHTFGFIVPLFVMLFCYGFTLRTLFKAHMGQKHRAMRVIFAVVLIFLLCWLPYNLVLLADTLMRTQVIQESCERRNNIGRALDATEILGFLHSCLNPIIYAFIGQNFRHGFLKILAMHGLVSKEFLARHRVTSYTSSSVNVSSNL
Nature of the assay: Inhibition of CX3CL1-stimulated CX3CR1 in human HTLA cells pre-incubated for 20 mins with centrifuged compound solution measured on day 4 by beta arrestin-recruitment mediated luciferase reporter gene assay.

Assay [5] concerns the target T3, Vasopressin V2 receptor (Homo sapiens, UniProt P30518). As to the kind of experiment: Inhibition of vasopressin V2 receptor (unknown origin) assessed as change in intracellular calcium levels treated with centrifuged compound solution by fluorometric analysis. In kind it is functional, cell-based. In general terms: A change in cytosolic calcium serves as a functional read-out for many receptors and channels.

In assay [6] the target is T3, Vasopressin V2 receptor. As to the kind of experiment: Inhibition of vasopressin V2 receptor (unknown origin) assessed as change in intracellular calcium levels incubated with compound treated with Tween-80 by fluorometric analysis. In kind it is functional, cell-based.
Assay [7] addresses T3, Vasopressin V2 receptor. Nature of the assay: Inhibition of vasopressin-stimulated vasopressin V2 receptor in human HTLA cells pre-incubated for 20 mins with Tween-80-treated compound solution measured on day 4 by beta arrestin-recruitment mediated luciferase reporter gene assay. The class given is cell-based. In outline: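 Transfected HTLA β-arrestin/tTA-luciferase reporter cells were kept serum-free on day 3 and given compound (0.001 nM–100 μM final, pH 7.4 HEPES-HBSS buffer) for 20 min. They were then stimulated with 1 μM vasopressin overnight at 37 °C. Media was removed before day-4 luciferase read; normalized to vehicle/reference, sigmoidal regression.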

For assay [8], the target named is T4, C-C chemokine receptor type 4 (Homo sapiens, UniProt P51679).
T4 sequence (P51679 whole entry): T1 sequence (whole entry)
As to the kind of experiment: Inverse agonist activity at CCR4 in human HTLA cells assessed as depression of basal activity incubated for 20 mins by beta arrestin-recruitment mediated luciferase reporter gene assay in absence of CCL22. In kind it is cell-based. The essentials: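 β-Arrestin recruitment luciferase reporter in transfected HTLA cells without CCL22 agonist. Compounds ranged 0.001 nM to 100 μM final in HBSS/HEPES pH 7.4 buffer, with 20 min exposure in serum-free DMEM. Luminescence read on day 4.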

The target of assay [9] is T5, Cruzipain (Trypanosoma cruzi, UniProt P25779). As to the kind of experiment: Inhibition of Trypanosoma cruzi cruzaine using Z-Phe-Arg-aminomethylcoumarin as substrate incubated for 5 mins by spectrofluorimetric analysis in presence of Tween-80. The essentials:
(§4)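 Cruzain at 0.4 nM final in 0.1 M sodium acetate pH 5.5 with 5 mM DTT and 1% DMSO. Compound preincubated with enzyme for 5 min, then 2.5 μM Z-FR-AMC added. Fluorescence increase (ex 355/em 460 nm) monitored for 5 min. Duplicate wells, two separate experiments. IC50 from variable-slope sigmoidal fit.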

Assay [10] in a line: Inhibition of AmpC beta lactamase (unknown origin) incubated for 5 mins by UV-Vis spectrophotometric analysis in absence of Triton X-100.
Assay [11] concerns the target T5, Cruzipain. Nature of the assay: Inhibition of Trypanosoma cruzi cruzaine using Z-Phe-Arg-aminomethylcoumarin as substrate incubated for 5 mins by spectrofluorimetric analysis in absence of Tween-80. In outline:
as §4

Assay [12] is described as follows: Inhibition of AmpC beta lactamase (unknown origin) incubated for 5 mins by UV-Vis spectrophotometric analysis in presence of Triton X-100.
The target of assay [13] is T4, C-C chemokine receptor type 4. Nature of the assay: Inhibition of CCL22-stimulated CCR4 in human HTLA cells pre-incubated for 20 mins measured on day 4 by beta arrestin-recruitment mediated luciferase reporter gene assay.
Assay [14] concerns the target T3, Vasopressin V2 receptor. Nature of the assay: Inhibition of vasopressin-stimulated vasopressin V2 receptor in human HTLA cells pre-incubated for 20 mins measured on day 4 by beta arrestin-recruitment mediated luciferase reporter gene assay. The class given is cell-based.
Assay [15] deals with T3, Vasopressin V2 receptor. As to the kind of experiment: Inhibition of vasopressin-stimulated vasopressin V2 receptor in human HTLA cells pre-incubated for 20 mins with centrifuged compound solution measured on day 4 by beta arrestin-recruitment mediated luciferase reporter gene assay.
Assay [16] has as its target T4, C-C chemokine receptor type 4. The description is as §2. In kind it is cell-based. The essentials: as §3
Assay [17] shares this target. Nature of the assay: Inhibition of CCL22-stimulated CCR4 in human HTLA cells pre-incubated for 20 mins with Tween-80-treated compound solution measured on day 4 by beta arrestin-recruitment mediated luciferase reporter gene assay.

Usually inhibition stands for how much of the control response was suppressed. What is called IC50 is the concentration at which inhibition is half-maximal.

T5 sequence (P25779 whole entry): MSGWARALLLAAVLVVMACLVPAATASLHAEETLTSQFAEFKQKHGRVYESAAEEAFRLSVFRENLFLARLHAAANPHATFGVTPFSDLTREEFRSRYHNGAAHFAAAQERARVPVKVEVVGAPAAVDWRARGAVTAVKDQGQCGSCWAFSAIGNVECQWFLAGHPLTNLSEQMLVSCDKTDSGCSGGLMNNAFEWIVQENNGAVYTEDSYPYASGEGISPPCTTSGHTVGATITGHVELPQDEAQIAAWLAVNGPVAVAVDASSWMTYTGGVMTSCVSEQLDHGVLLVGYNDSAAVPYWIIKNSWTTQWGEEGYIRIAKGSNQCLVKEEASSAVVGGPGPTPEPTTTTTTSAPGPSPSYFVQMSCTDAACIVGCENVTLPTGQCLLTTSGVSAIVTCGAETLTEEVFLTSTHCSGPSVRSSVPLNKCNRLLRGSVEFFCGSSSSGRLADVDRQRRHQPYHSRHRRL
T3 sequence (P30518 whole entry): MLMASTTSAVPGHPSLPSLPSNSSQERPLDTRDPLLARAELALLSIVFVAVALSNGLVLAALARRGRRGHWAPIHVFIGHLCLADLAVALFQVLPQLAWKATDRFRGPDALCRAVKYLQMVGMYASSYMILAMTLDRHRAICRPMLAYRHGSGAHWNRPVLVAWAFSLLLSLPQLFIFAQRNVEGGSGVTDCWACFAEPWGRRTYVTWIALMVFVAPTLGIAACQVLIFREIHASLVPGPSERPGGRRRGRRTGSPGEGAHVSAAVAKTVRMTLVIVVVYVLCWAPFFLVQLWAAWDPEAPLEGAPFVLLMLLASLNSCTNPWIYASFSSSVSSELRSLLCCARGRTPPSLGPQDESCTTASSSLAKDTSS

Regarding `O=C1OC(c2cc(I)c(O)c(I)c2)(c2c(I)cc(O)cc2I)c2ccccc21` (stereo not drawn), the inhibition in assay [1] is 77%; in [2] it was 7%. The inhibition entry in assay [3] and in assay [4] was “inactive” throughout. Further, the inhibition result in assay [5] and in assay [6] was “Active” in each case.

On to `O=c1c(O)c(-c2ccc(O)c(O)c2)oc2cc(O)cc(O)c12`, for which, in [4], the inhibition entry was “inactive”.

On to `Clc1ccccc1C(c1ccccc1)(c1ccccc1)n1ccnc1` [CLOTRIMAZOLE], for which the inhibition entry in [7] and in assay [3] was “inactive” in each case. For the same molecule, the inhibition entry in assay [5] and in assay [6] was “Active” each time. Moreover, the 50% inhibitory concentration (IC50) in [8] is 1.6 µM.

Regarding `O=c1c(-c2ccc(O)cc2)coc2cc(O)cc(O)c12` [GENISTEIN], the IC50 in assay [9] was above 400 µM; in assay [10], 16.7 µM; in assay [11], 82.7 µM; in assay [12], above 100 µM.

Take `CCC(C)n1ncn(-c2ccc(N3CCN(c4ccc(OCC5COC(Cn6cncn6)(c6ccc(Cl)cc6Cl)O5)cc4)CC3)cc2)c1=O` (stereo not drawn) [ITRACONAZOLE]: the IC50 in assay [13] is 0.501 µM; in [7], 6.31 µM; in [14], 0.794 µM; in [15], 11.9 µM; in assay [16], 7.2 µM; in [17] it was 12.6 µM. The inhibition entry in assay [5] and in assay [6] was “Active” throughout.

`O=c1cc(-c2ccc(O)c(O)c2)oc2cc(O)cc(O)c12` [LUTEOLIN]: the half-inhibitory concentration (IC50) in [9] was 156 µM; in assay [10], 21.9 µM; in assay [11] it was 27.3 µM; in [12], above 100 µM.
